The values that follow come from ChEMBL document CHEMBL3243962, “Antileukemic activity of derivatives of 1,2-dimethyl-3,4-bis(hydroxymethyl)-5-phenylpyrrole bis(N-methylcarbamate)” (J Med Chem, 1979).

By T/C is commonly meant the result in the treated group divided by that in the control group, in per cent.

Series [1] has as its system Mus musculus. Description: Toxicity in mouse P388 cells allografted CD2F1 mouse assessed as body weight loss at 12.5 mg/kg, ip of total 9 doses starting 24 hrs post tumor inoculation measured on day 5 of inoculation relative to control. As to conditions: in vivo. It is filed as organism-based. Also on record: dose 12.5 mg/kg, route intraperitoneal. In short, it runs like this: (§1)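 Male CD2F1 mice inoculated ip with 6×10^6 P388 leukemia cells. Compounds given ip as distilled water–Tween 80 suspension, nine daily doses starting 24 h after inoculation; six mice per dose group. Treated-minus-control body-weight change (T − C) and toxicity-day survivors recorded on day 5 (4 days after first dose).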

Series [2] relates to Mus musculus. Nature of the series: Toxicity in mouse P388 cells allografted CD2F1 mouse assessed as mouse survival at 3.12 mg/kg, ip of total 9 doses starting 24 hrs post tumor inoculation measured on day 5 of inoculation relative to control. Also on record: dose 3.12 mg/kg, route intraperitoneal. In kind it is organism-based. As to conditions: in vivo. In short, it runs like this: (§2)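 Male CD2F1 mice bearing ip P388 leukemia (6×10^6 cells) were dosed ip with nine daily doses in distilled water–Tween 80 suspension, starting 24 h after inoculation. Survivors per group of 6 were counted on day 5, i.e. 4 days after the first dose. Body-weight change of treated minus control mice was also recorded.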

For series [3], the system named is P388. Nature of the series: Antitumor activity against mouse P388 cells allografted in CD2F1 mouse assessed as increase in mouse survival at 3.12 mg/kg, ip of total 9 doses starting 24 hrs post tumor inoculation measured on day 5 of inoculation relative to control. In kind it is functional. To be noted: route intraperitoneal. Summed up:
(§3)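 Male CD2F1 mice inoculated ip with 6×10^6 P388 leukemia cells. Dosing was ip as a suspension in distilled water–Tween 80, nine daily doses starting 24 h after inoculation. Activity was read as median survival time of treated vs control mice (% T/C); % T/C ≥ 120 was considered significant. Groups were 6 mice.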

Series [4] concerns Mus musculus. Nature of the series: Toxicity in mouse P388 cells allografted CD2F1 mouse assessed as mouse survival at 6.25 mg/kg, ip of total 9 doses starting 24 hrs post tumor inoculation measured on day 5 of inoculation relative to control. It is filed as organism-based. Also on record: dose 6.25 mg/kg, route intraperitoneal. As to conditions: in vivo. Summed up: as §2
In series [5] the test system is P388. Description: Antitumor activity against mouse P388 cells allografted in CD2F1 mouse assessed as increase in mouse survival at 50 mg/kg, ip of total 9 doses starting 24 hrs post tumor inoculation measured on day 5 of inoculation relative to control. It is filed as functional. To be noted: route intraperitoneal. In short, it runs like this:
as §3

In series [6] the test system is Mus musculus. Description: Toxicity in mouse P388 cells allografted CD2F1 mouse assessed as body weight loss at 50 mg/kg, ip of total 9 doses starting 24 hrs post tumor inoculation measured on day 5 of inoculation relative to control. To be noted: in vivo. Also on record: dose 50 mg/kg, route intraperitoneal. In kind it is organism-based. In short, it runs like this: as §1

The subject of series [7] is P388. Nature of the series: Antitumor activity against mouse P388 cells allografted in CD2F1 mouse assessed as increase in mouse survival at 12.5 mg/kg, ip of total 9 doses starting 24 hrs post tumor inoculation measured on day 5 of inoculation relative to control. It is filed as functional. To be noted: route intraperitoneal. Summed up:
as §3

The subject of series [8] is Mus musculus. Description: Toxicity in mouse P388 cells allografted CD2F1 mouse assessed as mouse survival at 12.5 mg/kg, ip of total 9 doses starting 24 hrs post tumor inoculation measured on day 5 of inoculation relative to control. As to conditions: in vivo. It is filed as organism-based. Also on record: dose 12.5 mg/kg, route intraperitoneal. In short, it runs like this:
as §2

The test system of series [9] is Mus musculus. Nature of the series: Toxicity in mouse P388 cells allografted CD2F1 mouse assessed as mouse survival at 25 mg/kg, ip of total 9 doses starting 24 hrs post tumor inoculation measured on day 5 of inoculation relative to control. It is filed as organism-based. Also on record: dose 25 mg/kg, route intraperitoneal. To be noted: in vivo. Summed up:
as §2

The test system of series [10] is Mus musculus. Nature of the series: Toxicity in mouse P388 cells allografted CD2F1 mouse assessed as body weight loss at 6.25 mg/kg, ip of total 9 doses starting 24 hrs post tumor inoculation measured on day 5 of inoculation relative to control. The arrangement: dose 6.25 mg/kg, route intraperitoneal. It is filed as organism-based. To be noted: in vivo. Summed up:
as §1

Series [11] has as its system P388. Description: Antitumor activity against mouse P388 cells allografted in CD2F1 mouse assessed as increase in mouse survival at 25 mg/kg, ip of total 9 doses starting 24 hrs post tumor inoculation measured on day 5 of inoculation relative to control. As to conditions: route intraperitoneal. In kind it is functional. In short, it runs like this:
as §3

The test system of series [12] is Mus musculus. Description: Toxicity in mouse P388 cells allografted CD2F1 mouse assessed as body weight loss at 3.12 mg/kg, ip of total 9 doses starting 24 hrs post tumor inoculation measured on day 5 of inoculation relative to control. In kind it is organism-based. The arrangement: dose 3.12 mg/kg, route intraperitoneal. To be noted: in vivo. Summed up: as §1

Series [13] concerns Mus musculus. Description: Toxicity in mouse P388 cells allografted CD2F1 mouse assessed as body weight loss at 25 mg/kg, ip of total 9 doses starting 24 hrs post tumor inoculation measured on day 5 of inoculation relative to control. It is filed as organism-based. Also on record: dose 25 mg/kg, route intraperitoneal. As to conditions: in vivo. In short, it runs like this:
as §1

The subject of series [14] is P388. Nature of the series: Antitumor activity against mouse P388 cells allografted in CD2F1 mouse assessed as increase in mouse survival at 6.25 mg/kg, ip of total 9 doses starting 24 hrs post tumor inoculation measured on day 5 of inoculation relative to control. In kind it is functional. As to conditions: route intraperitoneal. In short, it runs like this: as §3

The test system of series [15] is Mus musculus. Description: Toxicity in mouse P388 cells allografted CD2F1 mouse assessed as body weight loss at 20 mg/kg, ip of total 9 doses starting 24 hrs post tumor inoculation measured on day 5 of inoculation relative to control. It is filed as organism-based. The arrangement: dose 20 mg/kg, route intraperitoneal. To be noted: in vivo. Summed up: as §1
The subject of series [16] is P388. Description: Antitumor activity against mouse P388 cells allografted in CD2F1 mouse assessed as increase in mouse survival at 80 mg/kg, ip of total 9 doses starting 24 hrs post tumor inoculation measured on day 5 of inoculation relative to control. It is filed as functional. As to conditions: route intraperitoneal. Summed up:
as §3

For series [17], the system named is Mus musculus. Description: Toxicity in mouse P388 cells allografted CD2F1 mouse assessed as mouse survival at 40 mg/kg, ip of total 9 doses starting 24 hrs post tumor inoculation measured on day 5 of inoculation relative to control. It is filed as organism-based. Also on record: dose 40 mg/kg, route intraperitoneal. To be noted: in vivo. Summed up: as §2
Series [18] has as its system Mus musculus. Nature of the series: Toxicity in mouse P388 cells allografted CD2F1 mouse assessed as body weight loss at 5 mg/kg, ip of total 9 doses starting 24 hrs post tumor inoculation measured on day 5 of inoculation relative to control. In kind it is organism-based. Also on record: dose 5 mg/kg, route intraperitoneal. To be noted: in vivo. In short, it runs like this:
as §1

Series [19] concerns Mus musculus. Nature of the series: Toxicity in mouse P388 cells allografted CD2F1 mouse assessed as mouse survival at 5 mg/kg, ip of total 9 doses starting 24 hrs post tumor inoculation measured on day 5 of inoculation relative to control. Also on record: dose 5 mg/kg, route intraperitoneal. In kind it is organism-based. To be noted: in vivo. Summed up: as §2
The test system of series [20] is P388. Description: Antitumor activity against mouse P388 cells allografted in CD2F1 mouse assessed as increase in mouse survival at 20 mg/kg, ip of total 9 doses starting 24 hrs post tumor inoculation measured on day 5 of inoculation relative to control. It is filed as functional. To be noted: route intraperitoneal. In short, it runs like this: as §3
Series [21] has as its system P388. Description: Antitumor activity against mouse P388 cells allografted in CD2F1 mouse assessed as increase in mouse survival at 40 mg/kg, ip of total 9 doses starting 24 hrs post tumor inoculation measured on day 5 of inoculation relative to control. In kind it is functional. As to conditions: route intraperitoneal. Summed up: as §3
Series [22] relates to Mus musculus. Nature of the series: Toxicity in mouse P388 cells allografted CD2F1 mouse assessed as body weight loss at 80 mg/kg, ip of total 9 doses starting 24 hrs post tumor inoculation measured on day 5 of inoculation relative to control. It is filed as organism-based. The arrangement: dose 80 mg/kg, route intraperitoneal. To be noted: in vivo. In short, it runs like this: as §1

Series [23] relates to P388. Description: Antitumor activity against mouse P388 cells allografted in CD2F1 mouse assessed as increase in mouse survival at 10 mg/kg, ip of total 9 doses starting 24 hrs post tumor inoculation measured on day 5 of inoculation relative to control. It is filed as functional. To be noted: route intraperitoneal. Summed up:
as §3

The subject of series [24] is Mus musculus. Description: Toxicity in mouse P388 cells allografted CD2F1 mouse assessed as mouse survival at 10 mg/kg, ip of total 9 doses starting 24 hrs post tumor inoculation measured on day 5 of inoculation relative to control. To be noted: in vivo. The arrangement: dose 10 mg/kg, route intraperitoneal. It is filed as organism-based. In short, it runs like this:
as §2

Series [25] deals with P388. Description: Antitumor activity against mouse P388 cells allografted in CD2F1 mouse assessed as increase in mouse survival at 5 mg/kg, ip of total 9 doses starting 24 hrs post tumor inoculation measured on day 5 of inoculation relative to control. As to conditions: route intraperitoneal. It is filed as functional. In short, it runs like this: as §3
Series [26] relates to Mus musculus. Nature of the series: Toxicity in mouse P388 cells allografted CD2F1 mouse assessed as mouse survival at 80 mg/kg, ip of total 9 doses starting 24 hrs post tumor inoculation measured on day 5 of inoculation relative to control. It is filed as organism-based. As to conditions: in vivo. The arrangement: dose 80 mg/kg, route intraperitoneal. In short, it runs like this:
as §2

In series [27] the test system is Mus musculus. Nature of the series: Toxicity in mouse P388 cells allografted CD2F1 mouse assessed as body weight loss at 40 mg/kg, ip of total 9 doses starting 24 hrs post tumor inoculation measured on day 5 of inoculation relative to control. It is filed as organism-based. Also on record: dose 40 mg/kg, route intraperitoneal. To be noted: in vivo. In short, it runs like this: as §1

The test system of series [28] is Mus musculus. Description: Toxicity in mouse P388 cells allografted CD2F1 mouse assessed as mouse survival at 20 mg/kg, ip of total 9 doses starting 24 hrs post tumor inoculation measured on day 5 of inoculation relative to control. To be noted: in vivo. The arrangement: dose 20 mg/kg, route intraperitoneal. It is filed as organism-based. Summed up:
as §2

Series [29] relates to Mus musculus. Nature of the series: Toxicity in mouse P388 cells allografted CD2F1 mouse assessed as body weight loss at 10 mg/kg, ip of total 9 doses starting 24 hrs post tumor inoculation measured on day 5 of inoculation relative to control. As to conditions: in vivo. Also on record: dose 10 mg/kg, route intraperitoneal. It is filed as organism-based. Summed up:
as §1

For `CNC(=O)OCc1c(COC(=O)NC)c(-c2ccc(SC)cc2)n(C)c1C`, the Activity in series [1] was 4.3 g; in series [2], “Non-toxic”; in [4], “Non-toxic”; in [6], 2.9 g; in series [8] it was “Non-toxic”; in series [9], “Non-toxic”. Moreover, the values for the Activity in series [10], in series [12] and in series [13] were 1.4 g, 2.1 g and 3.1 g, respectively. Also, the T/C is given as 187% in series [3]; 150% in [5]; 144% in series [7]; 144% in series [11]; 143% in [14].
`CNC(=O)OCc1c(COC(=O)NC)c(-c2ccc(S(=O)(=O)c3ccccc3)cc2)n(C)c1C`: the Activity in [15] is on record as 1.9 g; in series [17] it was “Non-toxic”; in series [18] it was 1.3 g; in series [19], “Non-toxic”; in [22], 3.6 g; in series [24] it was “Non-toxic”. Besides, the Activity result in [26] is recorded as “Non-toxic”; in [27], 3.1 g; in series [28], “Non-toxic”; in series [29], 0.9 g. The T/C in series [16] came to 153%; in series [20], 146%; in [21] it was 153%; in [23], 136%; in series [25], 137%.
